Measured values as given in ChEMBL document CHEMBL1135836, “Cyclodextrin-derived host molecules as reversal agents for the neuromuscular blocker rocuronium bromide: synthesis and structure-activity relationships” (J Med Chem, 2002).

How the values were obtained:
Type in all cases: functional
Cavia porcellus [1] = experiment: In vivo reversal activity versus ~90% block by rocuronium in guinea pig
Summary of the method: (§1)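 Male Dunkin-Hartley guinea pigs (600-900 g), anaesthetized ip with pentobarbitone 10 mg/kg plus urethane 1000 mg/kg, tracheotomized and ventilated. Continuous iv rocuronium infusion (~10 nmol kg-1 min-1) was raised to a steady 85-90% block. Increasing iv doses of agent were given cumulatively. ED50 = 50% recovery versus preblock twitch, by regression. Mean ± SEM of at least two experiments, or one.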

Mus musculus [2] = organism: Mus musculus; experiment: In vitro reversal activity versus ~90% block by rocuronium in isolated mouse hemidiaphragm, expressed as % of maximum reversal at 7.2 uM conc.
Cavia porcellus [3] = experiment: In vivo reversal activity versus ~90% block by rocuronium in guinea pig, expressed as % of maximum reversal at 2 umol/kg conc.
Summary of the method: (§2)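 Male Dunkin-Hartley guinea pigs (600-900 g) anaesthetized ip with pentobarbitone 10 mg/kg plus urethane 1000 mg/kg, tracheotomized and artificially ventilated. Continuous iv rocuronium bromide infusion (~10 nmol kg-1 min-1) raised until steady-state twitch block of 85-90%. Increasing single iv doses of reversal agent given by a separate catheter. Max reversal is peak twitch recovery versus preblock height at highest dose tested; means ± SEM, n ≥ 2 or single experiment.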

Mus musculus [4] = organism: Mus musculus; experiment: In vitro reversal activity versus ~90% block by rocuronium in isolated mouse hemidiaphragm, expressed as effective conc.
Mus musculus [5] = organism: Mus musculus; experiment: In vitro reversal activity versus ~90% block by rocuronium in isolated mouse hemidiaphragm, expressed as % of maximum reversal at 9 uM conc.
Cavia porcellus [6] = experiment: In vivo reversal activity versus ~90% block by rocuronium in guinea pig, expressed as % of maximum reversal at 3.6 umol/kg conc.; summary of the method: as §2
Cavia porcellus [7] = experiment: In vivo reversal activity versus ~90% block by rocuronium in guinea pig, expressed as % of maximum reversal at 2.8 umol/kg conc.; summary of the method: as §2
Cavia porcellus [8] = experiment: In vivo reversal activity versus ~90% block by rocuronium in guinea pig, expressed as % of maximum reversal at 16 umol/kg conc.; summary of the method: as §2
Mus musculus [9] = organism: Mus musculus; experiment: In vitro reversal activity versus ~90% block by rocuronium in isolated mouse hemidiaphragm, expressed as % of maximum reversal at 360 uM conc.
Cavia porcellus [10] = experiment: In vivo reversal activity versus ~90% block by rocuronium in guinea pig, expressed as % of maximum reversal. at a conc. of 0.08 uM
Mus musculus [11] = organism: Mus musculus; experiment: In vitro reversal activity versus ~90% block by rocuronium in isolated mouse hemidiaphragm, expressed as % of maximum reversal
Cavia porcellus [12] = experiment: In vivo reversal activity versus ~90% block by rocuronium in guinea pig, expressed as % of maximum reversal at 8 umol/kg conc.; summary of the method: as §2
Mus musculus [13] = organism: Mus musculus; experiment: In vitro reversal activity versus ~90% block by rocuronium in isolated mouse hemidiaphragm, expressed as % of maximum reversal at 18 uM conc.
Cavia porcellus [14] = experiment: In vivo reversal activity versus ~90% block by rocuronium in guinea pig, expressed as % of maximum reversal at 1.6 umol/kg conc.; summary of the method: as §1
Cavia porcellus [15] = experiment: In vivo reversal activity versus ~90% block by rocuronium in guinea pig, expressed as % of maximum reversal at 31.8 umol/kg conc.; summary of the method: as §2
Cavia porcellus [16] = experiment: In vivo reversal activity versus ~90% block by rocuronium in guinea pig, expressed as % of maximum reversal at 15 umol/kg conc.; summary of the method: as §2
Mus musculus [17] = organism: Mus musculus; experiment: In vitro reversal activity versus ~90% block by rocuronium in isolated mouse hemidiaphragm, expressed as % of maximum reversal at 180 uM conc.

Row | SMILES | EC50 (Mus musculus [4]) | ED50 (Cavia porcellus [1]) | Max reversal (Mus musculus [2]) | further results
1 | O=C([O-])CCSCC1O[C@@H]2O[C@@H]3C(CSCCC(=O)[O-])O[C@H](O[C@@H]4C(CSCCC(=O)[O-])O[C@H](O[C@@H]5C(CSCCC(=O)[O-])O[C@H](O[C@@H]6C(CSCCC(=O)[O-])O[C@H](O[C@@H]7C(CSCCC(=O)[O-])O[C@H](O[C@H]1C(O)C2O)C(O)C7O)C(O)C6O)C(O)C5O)C(O)C4O)C(O)C3O.[Na+].[Na+].[Na+].[Na+].[Na+].[Na+] (some centres undefined) | > 360 µM | > 16 µmol/kg |  | Max reversal (Cavia porcellus [8]): 3.2%; Max reversal (Mus musculus [9]): 0%
2 | CN(C)C(=O)Oc1cccc([N+](C)(C)C)c1.[Br-] [NEOSTIGMINE BROMIDE] | 0.9 µM | 0.04 µmol/kg |  | Max reversal (Cavia porcellus [10]): 65.3%; Max reversal (Mus musculus [11]): 74.4%
3 | CC(CSCC1O[C@@H]2O[C@@H]3C(CSCC(C)C(=O)[O-])O[C@H](O[C@@H]4C(CSCC(C)C(=O)[O-])O[C@H](O[C@@H]5C(CSCC(C)C(=O)[O-])O[C@H](O[C@@H]6C(CSCC(C)C(=O)[O-])O[C@H](O[C@@H]7C(CSCC(C)C(=O)[O-])O[C@H](O[C@@H]8C(CSCC(C)C(=O)[O-])O[C@H](O[C@@H]9C(CSCC(C)C(=O)[O-])O[C@H](O[C@H]1C(O)C2O)C(O)C9O)C(O)C8O)C(O)C7O)C(O)C6O)C(O)C5O)C(O)C4O)C(O)C3O)C(=O)[O-].[Na+].[Na+].[Na+].[Na+].[Na+].[Na+].[Na+].[Na+] (some centres undefined) | 9.5 µM | 0.73 µmol/kg |  | Max reversal (Cavia porcellus [12]): 97.8%; Max reversal (Mus musculus [13]): 77.5%
4 | O=C([O-])CCc1ccc(SCC2O[C@@H]3O[C@@H]4C(CO)O[C@H](O[C@@H]5C(CO)O[C@H](O[C@@H]6C(CO)O[C@H](O[C@@H]7C(CO)O[C@H](O[C@@H]8C(CO)O[C@H](O[C@@H]9C(CO)O[C@H](O[C@@H]%10C(CO)O[C@H](O[C@H]2C(O)C3O)C(O)C%10O)C(O)C9O)C(O)C8O)C(O)C7O)C(O)C6O)C(O)C5O)C(O)C4O)cc1.[Na+] (some centres undefined) | 32.8 µM | 3.33 µmol/kg |  | Max reversal (Cavia porcellus [15]): 93.8%; Max reversal (Mus musculus [13]): 36.2%
5 | O=C([O-])CCc1cccc(SCC2O[C@@H]3O[C@@H]4C(CO)O[C@H](O[C@@H]5C(CO)O[C@H](O[C@@H]6C(CO)O[C@H](O[C@@H]7C(CO)O[C@H](O[C@@H]8C(CO)O[C@H](O[C@@H]9C(CO)O[C@H](O[C@@H]%10C(CO)O[C@H](O[C@H]2C(O)C3O)C(O)C%10O)C(O)C9O)C(O)C8O)C(O)C7O)C(O)C6O)C(O)C5O)C(O)C4O)c1.[Na+] (some centres undefined) | > 18 µM | 12.6 µmol/kg |  | Max reversal (Cavia porcellus [16]): 55.8%; Max reversal (Mus musculus [13]): 3.9%
6 | O=C([O-])c1ccc(SCC2O[C@@H]3O[C@@H]4C(CO)O[C@H](O[C@@H]5C(CO)O[C@H](O[C@@H]6C(CO)O[C@H](O[C@@H]7C(CO)O[C@H](O[C@@H]8C(CO)O[C@H](O[C@@H]9C(CO)O[C@H](O[C@@H]%10C(CO)O[C@H](O[C@H]2C(O)C3O)C(O)C%10O)C(O)C9O)C(O)C8O)C(O)C7O)C(O)C6O)C(O)C5O)C(O)C4O)cc1.[Na+] (some centres undefined) | 50.3 µM | 0.94 µmol/kg |  | Max reversal (Cavia porcellus [12]): 102.4%; Max reversal (Mus musculus [17]): 94.7%

Second part, led by results:

Row | EC50 (Mus musculus [4]) | SMILES | ED50 (Cavia porcellus [1]) | Max reversal (Mus musculus [2]) | further results
7 | 4 µM | OCCSCC1O[C@@H]2O[C@@H]3C(CSCCO)O[C@H](O[C@@H]4C(CSCCO)O[C@H](O[C@@H]5C(CSCCO)O[C@H](O[C@@H]6C(CSCCO)O[C@H](O[C@@H]7C(CSCCO)O[C@H](O[C@@H]8C(CSCCO)O[C@H](O[C@@H]9C(CSCCO)O[C@H](O[C@H]1C(O)C2O)C(O)C9O)C(O)C8O)C(O)C7O)C(O)C6O)C(O)C5O)C(O)C4O)C(O)C3O (some centres undefined) | 0.21 µmol/kg | 86.4% | Max reversal (Cavia porcellus [3]): 95.8%
8 | 4.1 µM | OCCCSCC1O[C@@H]2O[C@@H]3C(CSCCCO)O[C@H](O[C@@H]4C(CSCCCO)O[C@H](O[C@@H]5C(CSCCCO)O[C@H](O[C@@H]6C(CSCCCO)O[C@H](O[C@@H]7C(CSCCCO)O[C@H](O[C@@H]8C(CSCCCO)O[C@H](O[C@@H]9C(CSCCCO)O[C@H](O[C@H]1C(O)C2O)C(O)C9O)C(O)C8O)C(O)C7O)C(O)C6O)C(O)C5O)C(O)C4O)C(O)C3O (some centres undefined) | 0.52 µmol/kg |  | Max reversal (Mus musculus [5]): 96.5%; Max reversal (Cavia porcellus [6]): 98.3%
9 | 3 µM | O=C([O-])CCc1ccc(SCC2O[C@@H]3O[C@@H]4C(CSc5ccc(CCC(=O)[O-])cc5)O[C@H](O[C@@H]5C(CSc6ccc(CCC(=O)[O-])cc6)O[C@H](O[C@@H]6C(CSc7ccc(CCC(=O)[O-])cc7)O[C@H](O[C@@H]7C(CSc8ccc(CCC(=O)[O-])cc8)O[C@H](O[C@@H]8C(CSc9ccc(CCC(=O)[O-])cc9)O[C@H](O[C@@H]9C(CSc%10ccc(CCC(=O)[O-])cc%10)O[C@H](O[C@@H]%10C(CSc%11ccc(CCC(=O)[O-])cc%11)O[C@H](O[C@H]2C(O)C3O)C(O)C%10O)C(O)C9O)C(O)C8O)C(O)C7O)C(O)C6O)C(O)C5O)C(O)C4O)cc1.[Na+].[Na+].[Na+].[Na+].[Na+].[Na+].[Na+].[Na+] (some centres undefined) | 1.01 µmol/kg | 95.4% | Max reversal (Cavia porcellus [7]): 94.3%
10 | 0.1 µM | O=C([O-])c1ccccc1C(=O)NCCCSCC1O[C@@H]2O[C@@H]3C(CSCCCNC(=O)c4ccccc4C(=O)[O-])O[C@H](O[C@@H]4C(CSCCCNC(=O)c5ccccc5C(=O)[O-])O[C@H](O[C@@H]5C(CSCCCNC(=O)c6ccccc6C(=O)[O-])O[C@H](O[C@@H]6C(CSCCCNC(=O)c7ccccc7C(=O)[O-])O[C@H](O[C@@H]7C(CSCCCNC(=O)c8ccccc8C(=O)[O-])O[C@H](O[C@@H]8C(CSCCCNC(=O)c9ccccc9C(=O)[O-])O[C@H](O[C@@H]9C(CSCCCNC(=O)c%10ccccc%10C(=O)[O-])O[C@H](O[C@H]1C(O)C2O)C(O)C9O)C(O)C8O)C(O)C7O)C(O)C6O)C(O)C5O)C(O)C4O)C(O)C3O.[Na+].[Na+].[Na+].[Na+].[Na+].[Na+].[Na+].[Na+] (some centres undefined) | 0.27 µmol/kg | 90.7% | Max reversal (Cavia porcellus [14]): 83%
11 | 1.7 µM | O=C([O-])Cc1cccc(SCC2O[C@@H]3O[C@@H]4C(CSc5cccc(CC(=O)[O-])c5)O[C@H](O[C@@H]5C(CSc6cccc(CC(=O)[O-])c6)O[C@H](O[C@@H]6C(CSc7cccc(CC(=O)[O-])c7)O[C@H](O[C@@H]7C(CSc8cccc(CC(=O)[O-])c8)O[C@H](O[C@@H]8C(CSc9cccc(CC(=O)[O-])c9)O[C@H](O[C@@H]9C(CSc%10cccc(CC(=O)[O-])c%10)O[C@H](O[C@@H]%10C(CSc%11cccc(CC(=O)[O-])c%11)O[C@H](O[C@H]2C(O)C3O)C(O)C%10O)C(O)C9O)C(O)C8O)C(O)C7O)C(O)C6O)C(O)C5O)C(O)C4O)c1.[Na+].[Na+].[Na+].[Na+].[Na+].[Na+].[Na+].[Na+] (some centres undefined) | 0.53 µmol/kg | 99.1% | Max reversal (Cavia porcellus [3]): 104.6%
